Laboratory results: ChEMBL document CHEMBL1811814, “Synthesis and evaluation of indole, pyrazole, chromone and pyrimidine based conjugates for tumor growth inhibitory activities--development of highly efficacious cytotoxic agents” (Eur J Med Chem, 2010)

What was measured:
Assay type in all cases: functional
Design in all cases: scale not given: the % may be the effect or the level left
HOP-62 = experiment: Growth inhibition of human HOP62 cells assessed tumor cell growth at 10^-5 M
Method in brief: (§1)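 NCI 60-human-tumor-cell-line panel screen. Each compound was tested at a single concentration of 10^-5 M, and percent growth of tumor cells was recorded for each cell line. Growth inhibition was expressed from these percent-growth values.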

SNB-75 = experiment: Growth inhibition of human SNB75 cells assessed tumor cell growth at 10^-5 M
Method in brief: (§2)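 Single-dose screen at 10^-5 M across the 60 human tumor cell line panel, run to NCI standards. The value is the percent growth of each cell line in the presence of compound. Compounds active at this dose moved on to five-concentration testing (10^-4 to 10^-8 M).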

BT-549 = experiment: Growth inhibition of human BT549 cells assessed tumor cell growth at 10^-5 M; method in brief: as §1
MDA-MB-468 = experiment: Growth inhibition of human MDA-MB-468 cells assessed tumor cell growth at 10^-5 M; method in brief: as §1
HL-60(TB) = experiment: Growth inhibition of human HL-60(TB) cells assessed tumor cell growth at 10^-5 M
Method in brief: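 HL-60(TB), part of the 60-line panel, tested at a single concentration of 10^-5 M. The read-out is percent tumor cell growth relative to untreated growth.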

SN12C = experiment: Growth inhibition of human SN12C cells assessed tumor cell growth at 10^-5 M; method in brief: as §1
DU-145 = experiment: Growth inhibition of human DU145 cells assessed tumor cell growth at 10^-5 M; method in brief: as §1
U-251 = experiment: Growth inhibition of human U251 cells assessed tumor cell growth at 10^-5 M; method in brief: as §2
OVCAR-3 = experiment: Growth inhibition of human OVCAR3 cells assessed tumor cell growth at 10^-5 M; method in brief: as §1
RXF 393 = experiment: Growth inhibition of human RXF393 cells assessed tumor cell growth at 10^-5 M; method in brief: as §1
COLO 205 = experiment: Growth inhibition of human COLO205 cells assessed tumor cell growth at 10^-5 M; method in brief: as §1
TK-10 = experiment: Growth inhibition of human TK10 cells assessed tumor cell growth at 10^-5 M; method in brief: as §2
UACC-257 = experiment: Growth inhibition of human UACC257 cells assessed tumor cell growth at 10^-5 M; method in brief: as §2
NCI-H23 = experiment: Growth inhibition of human NCI-H23 cells assessed tumor cell growth at 10^-5 M; method in brief: as §1
M14 = experiment: Growth inhibition of human M14 cells assessed tumor cell growth at 10^-5 M; method in brief: as §1
HCC 2998 = experiment: Growth inhibition of human HCC2998 cells assessed tumor cell growth at 10^-5 M; method in brief: as §1
A549 = experiment: Growth inhibition of human A549 cells assessed tumor cell growth at 10^-5 M; method in brief: as §1
ACHN = experiment: Growth inhibition of human ACHN cells assessed tumor cell growth at 10^-5 M; method in brief: as §1
MCF7 = experiment: Growth inhibition of human MCF7 cells assessed tumor cell growth at 10^-5 M; method in brief: as §1
MDA-MB-435 = experiment: Growth inhibition of human MDA-MB-435 cells assessed tumor cell growth at 10^-5 M; method in brief: as §1
SNB-19 = experiment: Growth inhibition of human SNB19 cells assessed tumor cell growth at 10^-5 M; method in brief: as §2
OVCAR-5 = experiment: Growth inhibition of human OVCAR5 cells assessed tumor cell growth at 10^-5 M; method in brief: as §1
HT-29 = experiment: Growth inhibition of human HT-29 cells assessed tumor cell growth at 10^-5 M; method in brief: as §1
HCT-15 = experiment: Growth inhibition of human HCT15 cells assessed tumor cell growth at 10^-5 M; method in brief: as §1
NCI-H460 = experiment: Growth inhibition of human NCI-H460 cells assessed tumor cell growth at 10^-5 M; method in brief: as §1
PC-3 = experiment: Growth inhibition of human PC3 cells assessed tumor cell growth at 10^-5 M; method in brief: as §1
NCI-H322M = experiment: Growth inhibition of human NCI-H322M cells assessed tumor cell growth at 10^-5 M; method in brief: as §1
UO-31 = experiment: Growth inhibition of human UO31 cells assessed tumor cell growth at 10^-5 M; method in brief: as §2
K562 = experiment: Growth inhibition of human K562 cells assessed tumor cell growth at 10^-5 M; method in brief: as §1
IGROV-1 = experiment: Growth inhibition of human IGROV1 cells assessed tumor cell growth at 10^-5 M; method in brief: as §1
HCT-116 = experiment: Growth inhibition of human HCT116 cells assessed tumor cell growth at 10^-5 M; method in brief: as §1
[1] = Growth inhibition of human Hs 578T cells assessed tumor cell growth at 10^-5 M; method in brief: as §1
SW-620 = experiment: Growth inhibition of human SW620 cells assessed tumor cell growth at 10^-5 M; method in brief: as §2
Malme-3M = experiment: Growth inhibition of human MALME-3M cells assessed tumor cell growth at 10^-5 M; method in brief: as §1
CCRF-CEM = experiment: Growth inhibition of human CCRF-CEM cells assessed tumor cell growth at 10^-5 M; method in brief: as §1
UACC-62 = experiment: Growth inhibition of human UACC62 cells assessed tumor cell growth at 10^-5 M; method in brief: as §2
SR = experiment: Growth inhibition of human SR cells assessed tumor cell growth at 10^-5 M; method in brief: as §2
SK-MEL-28 = experiment: Growth inhibition of human SK-MEL-28 cells assessed tumor cell growth at 10^-5 M; method in brief: as §1
NCI/ADR-RES = experiment: Growth inhibition of human NCI/ADR-RES cells assessed tumor cell growth at 10^-5 M; method in brief: as §1
KM12 = experiment: Growth inhibition of human KM12 cells assessed tumor cell growth at 10^-5 M; method in brief: as §1
T47D = experiment: Growth inhibition of human T47D cells assessed tumor cell growth at 10^-5 M; method in brief: as §2
A498 = experiment: Growth inhibition of human A498 cells assessed tumor cell growth at 10^-5 M; method in brief: as §1
NCI-H522 = experiment: Growth inhibition of human NCI-H522 cells assessed tumor cell growth at 10^-5 M; method in brief: as §1
OVCAR-4 = experiment: Growth inhibition of human OVCAR4 cells assessed tumor cell growth at 10^-5 M; method in brief: as §1
EKVX = experiment: Growth inhibition of human EKVX cells assessed tumor cell growth at 10^-5 M; method in brief: as §1
CAKI-1 = experiment: Growth inhibition of human Caki1 cells assessed tumor cell growth at 10^-5 M; method in brief: as §1
LOX IMVI = experiment: Growth inhibition of human LOXIMVI cells assessed tumor cell growth at 10^-5 M; method in brief: as §1
SF-295 = experiment: Growth inhibition of human SF295 cells assessed tumor cell growth at 10^-5 M; method in brief: as §1
OVCAR-8 = experiment: Growth inhibition of human OVCAR8 cells assessed tumor cell growth at 10^-5 M; method in brief: as §1
SK-OV-3 = experiment: Growth inhibition of human SKOV3 cells assessed tumor cell growth at 10^-5 M; method in brief: as §1
SF-268 = experiment: Growth inhibition of human SF268 cells assessed tumor cell growth at 10^-5 M; method in brief: as §1
MOLT-4 = experiment: Growth inhibition of human MOLT4 cells assessed tumor cell growth at 10^-5 M; method in brief: as §1
NCI-H226 = experiment: Growth inhibition of human NCI-H226 cells assessed tumor cell growth at 10^-5 M; method in brief: as §1
HOP-92 = experiment: Growth inhibition of human HOP92 cells assessed tumor cell growth at 10^-5 M; method in brief: as §1
MDA-MB-231 = experiment: Growth inhibition of human MDA-MB-231 cells assessed tumor cell growth at 10^-5 M; method in brief: as §1
SK-MEL-5 = experiment: Growth inhibition of human SK-MEL-5 cells assessed tumor cell growth at 10^-5 M; method in brief: as §1
SK-MEL-2 = experiment: Growth inhibition of human SK-MEL-2 cells assessed tumor cell growth at 10^-5 M; method in brief: as §1
SF-539 = experiment: Growth inhibition of human SF539 cells assessed tumor cell growth at 10^-5 M; method in brief: as §1
[2] = Growth inhibition of human […] cells assessed tumor cell growth at 10^-5 M; method in brief: as §1
786-0 = experiment: Growth inhibition of human 786-0 cells assessed tumor cell growth at 10^-5 M; method in brief: as §1

CC1=NN(c2cccc(Cl)c2)C(=O)/C1=C\c1cn(C(=O)c2ccc(Cl)cc2)c2ccccc12
Activity (HOP-62): 94.61%
Activity (SNB-75): 80.97%
Activity (BT-549): 95.84%
Activity (MDA-MB-468): 103.55%
Activity (HL-60(TB)): 117.42%
Activity (SN12C): 92.22%
Activity (DU-145): 104.66%
Activity (U-251): 94.02%
Activity (OVCAR-3): 97.57%
Activity (RXF 393): 94.47%
Activity (COLO 205): 113.51%
Activity (TK-10): 167.41%
Activity (UACC-257): 105.58%
Activity (NCI-H23): 91.24%
Activity (M14): 96.55%
Activity (HCC 2998): 108.88%
Activity (A549): 96.27%
Activity (ACHN): 88.25%
Activity (MCF7): 87.82%
Activity (MDA-MB-435): 120.68%
Activity (SNB-19): 99.84%
Activity (OVCAR-5): 97.61%
Activity (HT-29): 101.17%
Activity (HCT-15): 91.41%
Activity (NCI-H460): 109.18%
Activity (PC-3): 95.29%
Activity (NCI-H322M): 109.45%
Activity (UO-31): 76.43%
Activity (K562): 107.93%
Activity (IGROV-1): 75.7%
Activity (HCT-116): 100.16%
Activity [1]: 92.29%
Activity (SW-620): 99.26%
Activity (Malme-3M): 101.23%
Activity (CCRF-CEM): 118.43%
Activity (UACC-62): 90.62%
Activity (SR): 96.12%
Activity (SK-MEL-28): 112.94%
Activity (NCI/ADR-RES): 107.61%
Activity (KM12): 93.09%
Activity (T47D): 79.84%
Activity (A498): 123.09%
Activity (NCI-H522): 100.77%
Activity (OVCAR-4): 99.58%
Activity (EKVX): 79.35%
Activity (CAKI-1): 92.37%
Activity (LOX IMVI): 90.49%
Activity (SF-295): 102.34%
Activity (OVCAR-8): 98.63%
Activity (SK-OV-3): 91.35%
Activity (SF-268): 98.24%
Activity (MOLT-4): 99.47%
Activity (NCI-H226): 86.8%
Activity (HOP-92): 99.69%
Activity (MDA-MB-231): 87.79%
Activity (SK-MEL-5): 90.74%
Activity (SK-MEL-2): 105.09%
Activity (SF-539): 97.75%
Activity [2]: 97.03%
Activity (786-0): 104.1%

O=C1C(=Cc2cn(Cc3ccccc3)c3ccccc23)C(=O)N(Cc2ccccc2)C(=O)N1Cc1ccccc1
Activity (HOP-62): 85.4%
Activity (SNB-75): 44.9%
Activity (BT-549): 118.1%
Activity (MDA-MB-468): -71.7%
Activity (HL-60(TB)): 96.4%
Activity (SN12C): 101.3%
Activity (DU-145): 110.4%
Activity (U-251): 75.6%
Activity (OVCAR-3): 97.7%
Activity (RXF 393): 57.6%
Activity (COLO 205): 26.4%
Activity (TK-10): 40.6%
Activity (UACC-257): 52.9%
Activity (NCI-H23): 87.7%
Activity (M14): 103.5%
Activity (HCC 2998): 97.4%
Activity (A549): 80%
Activity (ACHN): 86.2%
Activity (MCF7): 80.2%
Activity (MDA-MB-435): 108.2%
Activity (SNB-19): 87.1%
Activity (OVCAR-5): -7.2%
Activity (HT-29): 110.8%
Activity (HCT-15): 85.7%
Activity (NCI-H460): 36%
Activity (PC-3): 90.3%
Activity (NCI-H322M): 105%
Activity (UO-31): 73.3%
Activity (K562): 81.4%
Activity (IGROV-1): 75.7%
Activity (HCT-116): 76.1%
Activity [1]: 90.7%
Activity (SW-620): 100.6%
Activity (Malme-3M): 104.8%
Activity (CCRF-CEM): 117.9%
Activity (UACC-62): 53.1%
Activity (SR): 87.2%
Activity (SK-MEL-28): 109.5%
Activity (NCI/ADR-RES): 105.7%
Activity (KM12): 100.7%
Activity (T47D): 51.6%
Activity (A498): -95.7%
Activity (NCI-H522): 87.6%
Activity (OVCAR-4): 57.3%
Activity (EKVX): 97.5%
Activity (CAKI-1): 94.6%
Activity (LOX IMVI): 87.1%
Activity (SF-295): 34.3%
Activity (OVCAR-8): 83.5%
Activity (SK-OV-3): 47.7%
Activity (SF-268): 87.5%
Activity (MOLT-4): 95.2%
Activity (NCI-H226): -49.4%
Activity (HOP-92): 90.9%
Activity (MDA-MB-231): 89.3%
Activity (SK-MEL-5): 104.1%
Activity (SK-MEL-2): 83.9%
Activity (SF-539): 83.5%
Activity [2]: 93.2%
Activity (786-0): 93.2%
